Reference: ChEMBL document CHEMBL1154846, “Micropeptins from an Israeli fishpond water bloom of the cyanobacterium Microcystis sp” (J Nat Prod, 2010)
Calls of active or inactive are those of the source. No cut-off for these calls is given here.

Assays:
[1] = Inhibition of chymotrypsin after 30 mins
Outline: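 Commercial chymotrypsin, 10 mg/mL stock in 0.05 M Tris-HCl/100 mM NaCl/1 mM CaCl2, pH 7.5. Sample (1 mg/mL DMSO stock) preincubated with enzyme in buffer at 37 °C for 10 min. Suc-Gly-Gly-p-nitroanilide substrate (1 mg/mL stock in Tris buffer) then added. Reaction kinetics followed at 405 nm, 37 °C, for 30 min.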

[2] = biological target: Chymotrypsin-like elastase family member 1 (Homo sapiens) (UniProt Q9UNI1); assay: Inhibition of elastase after 20 mins
Chain of Chymotrypsin-like elastase family member 1 (Homo sapiens) (Q9UNI1 whole entry): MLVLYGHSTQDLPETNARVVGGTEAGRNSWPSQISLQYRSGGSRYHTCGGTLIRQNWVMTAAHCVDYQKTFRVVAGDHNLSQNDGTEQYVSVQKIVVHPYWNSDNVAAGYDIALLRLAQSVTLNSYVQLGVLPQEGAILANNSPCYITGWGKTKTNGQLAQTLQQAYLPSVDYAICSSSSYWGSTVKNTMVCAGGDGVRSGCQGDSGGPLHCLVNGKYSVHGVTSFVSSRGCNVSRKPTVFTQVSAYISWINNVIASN
Outline: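 Elastase stock 75 mg/mL in 0.2 M Tris-HCl, pH 8. Sample (1 mg/mL DMSO stock) preincubated with enzyme in buffer at 30 °C for 20 min. N-Suc-Ala-Ala-Ala-p-nitroanilide substrate (1 mg/mL stock in Tris buffer) then added. Kinetics read at 405 nm, 37 °C, for 20 min.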

Prothrombin = Prothrombin (Homo sapiens, UniProt P00734); assay: Inhibition of thrombin after 20 mins
Outline: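 Thrombin in 0.2 M Tris-HCl, pH 8, preincubated with sample (DMSO, 1 mg/mL stock) at 25 °C for 5 min. Z-Gly-Pro-Arg-4MβNA substrate (0.5 mg/mL stock in Tris buffer) then added. Reaction kinetics read at 405 nm, 37 °C, for 20 min; IC50 reported.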

[3] = Inhibition of trypsin after 30 mins
Outline: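 Trypsin stock 1 mg/mL in 0.05 M Tris-HCl/100 mM NaCl/1 mM CaCl2, pH 7.5. Sample (1 mg/mL DMSO stock) preincubated with enzyme at 37 °C for 10 min. BAPNA substrate (stock in 1:9 DMSO/Tris buffer) then added. Kinetics at 405 nm, 37 °C, for 30 min, giving IC50.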

CC[C@H](C)[C@@H]1NC(=O)[C@H](Cc2ccccc2)N(C)C(=O)[C@H]([C@@H](C)CC)N2C(=O)[C@H](CC[C@H]2OC)NC(=O)[C@H](CCCNC(=N)N)NC(=O)[C@@H](N)[C@@H](C)OC1=O
Activity [1]: inactive
Activity [2]: inactive
Activity (Prothrombin): inactive

CC[C@H](C)[C@@H]1NC(=O)[C@H](Cc2ccccc2)N(C)C(=O)[C@H]([C@@H](C)CC)N2C(=O)[C@H](CC[C@H]2OC)NC(=O)[C@H](CCCNC(=N)N)NC(=O)[C@@H](NC(=O)[C@H](O)COS(=O)(=O)O)[C@@H](C)OC1=O
IC50 [3]: 1.5 µM
Activity [1]: inactive
Activity [2]: inactive
Activity (Prothrombin): inactive

CC[C@H](C)[C@@H]1NC(=O)[C@H](Cc2ccccc2)N(C)C(=O)[C@H]([C@@H](C)CC)N2C(=O)[C@H](CC[C@H]2O)NC(=O)[C@H](CCCNC(=N)N)NC(=O)[C@@H](NC(=O)[C@@H](COS(=O)(=O)O)OS(=O)(=O)O)[C@@H](C)OC1=O [CYANOPEPTOLIN SS]
IC50 [3]: 2.9 µM
Activity [1]: inactive
Activity [2]: inactive

CC[C@H](C)[C@@H]1NC(=O)[C@H](Cc2ccccc2)N(C)C(=O)[C@H]([C@@H](C)CC)N2C(=O)[C@H](CC[C@H]2OC)NC(=O)[C@H](CCCNC(=N)N)NC(=O)[C@@H](NC(=O)[C@@H](CO)OS(=O)(=O)O)[C@@H](C)OC1=O
IC50 [3]: 7.4 µM
Activity [1]: inactive
Activity [2]: inactive
Activity (Prothrombin): inactive

CC[C@H](C)[C@@H]1NC(=O)[C@H](Cc2ccccc2)N(C)C(=O)[C@H]([C@@H](C)CC)N2C(=O)[C@H](CC[C@H]2OC)NC(=O)[C@H](CCCNC(=N)N)NC(=O)[C@@H](NC(=O)[C@H](O)CO)[C@@H](C)OC1=O
IC50 [3]: 0.6 µM
Activity [1]: inactive
Activity [2]: inactive
IC50 (Prothrombin): 52.9 µM

CC[C@H](C)[C@@H]1NC(=O)[C@H](Cc2ccccc2)N(C)C(=O)[C@H]([C@@H](C)CC)N2C(=O)[C@H](CC[C@H]2O)NC(=O)[C@H](CCCN=C(N)N)NC(=O)[C@@H](NC(=O)[C@@H](COS(=O)(=O)O)OS(=O)(=O)O)[C@@H](C)OC1=O [CYANOPEPTOLIN SS]
IC50 (Prothrombin): 45.2 µM

CC[C@H](C)[C@@H]1NC(=O)[C@H](Cc2ccccc2)N(C)C(=O)[C@H]([C@@H](C)CC)N2C(=O)[C@H](CC[C@H]2O)NC(=O)[C@H](CCCNC(=N)N)NC(=O)[C@@H](NC(=O)[C@H](O)COS(=O)(=O)O)[C@@H](C)OC1=O [CYANOPEPTOLIN S]
IC50 [3]: 4.1 µM
Activity [1]: inactive
Activity [2]: inactive
Activity (Prothrombin): inactive

CC[C@H](C)[C@@H]1NC(=O)[C@H](Cc2ccccc2)N(C)C(=O)[C@H]([C@@H](C)CC)N2C(=O)[C@H](CC[C@H]2O)NC(=O)[C@H](CCCNC(=N)N)NC(=O)[C@@H](NC(=O)[C@H](O)CO)[C@@H](C)OC1=O
IC50 [3]: 2.6 µM
Activity [1]: inactive
Activity [2]: inactive
Activity (Prothrombin): inactive

CC[C@H](C)[C@@H]1NC(=O)[C@H](Cc2ccccc2)N(C)C(=O)[C@H]([C@@H](C)CC)N2C(=O)[C@H](CC[C@H]2O)NC(=O)[C@H](CCCNC(=N)N)NC(=O)[C@@H](NC(=O)[C@@H](CO)OS(=O)(=O)O)[C@@H](C)OC1=O
IC50 [3]: 24.2 µM
Activity [1]: inactive
Activity [2]: inactive
Activity (Prothrombin): inactive

CC[C@H](C)[C@@H]1NC(=O)[C@H](Cc2ccccc2)N(C)C(=O)[C@H]([C@@H](C)CC)N2C(=O)[C@H](CC[C@H]2OC)NC(=O)[C@H](CCCNC(=N)N)NC(=O)[C@@H](NC(=O)[C@@H](COS(=O)(=O)O)OS(=O)(=O)O)[C@@H](C)OC1=O
IC50 [3]: 1.6 µM
Activity [1]: inactive
Activity [2]: inactive
Activity (Prothrombin): inactive
